B1: Osa-1-4 twister ribozyme (parent)
chain: CCGCCUAACACUGCCAAUGCCGGUCCCAAGCCCGGAUAAAAGUGGAGGGGGCGG

The data set covers variants of B1. Nature of the data set: self-cleavage, relative activity (ratio to wild type); higher = more cleavage; co-transcriptional. The method in brief: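 The 48 positions downstream of the cleavage site in a 54-nucleotide Oryza sativa twister ribozyme template were synthesised at 97 % wild-type base and 1 % of each other base. The template was transcribed in vitro at 37 °C for 2 h, with self-cleavage allowed during transcription. Reads with or without upstream sequence after deep sequencing marked cleavage status, and relative activity is fraction cleaved normalised to wild type.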
For the variant CCGCCUAACACUGCCGAUGCCGGUUCCAAGCCCGGAUAAAAGUGGAGGGGGCGG [A16G C25U], the self-cleavage amounted to 0.94. In the case of CCGCCUAACACUGCCGAUGCCGGUACCAAGCCCGGAUAAAAGUGGAGGGGGCGG [A16G C25A], the self-cleavage was 0.24. Turning to CCGCCUAACACUGCCGAUGCCGGUGCCAAGCCCGGAUAAAAGUGGAGGGGGCGG [A16G C25G], the self-cleavage was 0.16. Under CCGCCUAACACUGCCGAUGCCGGUCCCAAGCCCGGAUAAAAGUGUAGGGGGCGG [A16G G45U] stands 0.19; under CCGCCUAACACUGCCGAUGCCGGUCCCAAGCCCGGAUAAAAGUGCAGGGGGCGG [A16G G45C], 0.08. With CCGCCUAACACUGCCGAUGCCGGUCCCAAGCCCGGAUAAAAGUGAAGGGGGCGG [A16G G45A] the figure was 0.55; with CCGCCUAACACUGCCGAUGCCGGUCCCAAGCCCGGAUAAAAAUGGAGGGGGCGG [A16G G42A], 0.86.

On to CCGCCUAACACUGCCGAUGCCGGUCCCAAGCCCGGAUAAAAUUGGAGGGGGCGG [A16G G42U], for which the self-cleavage worked out at 0.57. With CCGCCUAACACUGCCGAUGCCGGUCCCAAGCCCGGAUAAAACUGGAGGGGGCGG [A16G G42C] the figure was 0.62.

In the case of CCGCCUAACACUGCCGAUUCCGGUCCCAAGCCCGGAUAAAAGUGGAGGGGGCGG [A16G G19U], the self-cleavage is 0.57. CCGCCUAACACUGCCGAUACCGGUCCCAAGCCCGGAUAAAAGUGGAGGGGGCGG [A16G G19A]: the self-cleavage was determined as 0.98. Under CCGCCUAACACUGCCGAUCCCGGUCCCAAGCCCGGAUAAAAGUGGAGGGGGCGG [A16G G19C] stands 0.4; under CCGCCUAACACUGCCGAUGCCGGUCCCAAGCCCGGAUAAAAGUGGAGGGAGCGG [A16G G50A], 0.77; under CCGCCUAACACUGCCGAUGCCGGUCCCAAGCCCGGAUAAAAGUGGAGGGCGCGG [A16G G50C], 0.95. In the case of CCGCCUAACACUGCCGAUGCCGGUCCCAAGCCCGGAUAAAAGUGGAGGGUGCGG [A16G G50U], the self-cleavage amounted to 1.02.

With CCGCCUAACACUGCCGAUGCCGGUCCCAAGCCGGGAUAAAAGUGGAGGGGGCGG [A16G C33G], the self-cleavage stood at 0.08. Under CCGCCUAACACUGCCGAUGCCGGUCCCAAGCCUGGAUAAAAGUGGAGGGGGCGG [A16G C33U] stands 0.87. Under CCGCCUAACACUGCCGAUGCCGGUCCCAAGCCAGGAUAAAAGUGGAGGGGGCGG [A16G C33A] stands 0.26; under CCGCCUAACACUGCCGAUGCCGGGCCCAAGCCCGGAUAAAAGUGGAGGGGGCGG [A16G U24G], 0.04. Under CCGCCUAACACUGCCGAUGCCGGACCCAAGCCCGGAUAAAAGUGGAGGGGGCGG [A16G U24A] stands 0.48. Consider CCGCCUAACACUGCCGAUGCCGGCCCCAAGCCCGGAUAAAAGUGGAGGGGGCGG [A16G U24C], for which the self-cleavage worked out at 0.58. For the variant CCGCCUAACACUGCCGAUGCCGGUCCCAAGCCCGGAUAAAAGUGGAGCGGGCGG [A16G G48C], the self-cleavage is 0.15. On to CCGCCUAACACUGCCGAUGCCGGUCCCAAGCCCGGAUAAAAGUGGAGUGGGCGG [A16G G48U], for which the self-cleavage was 0.1.

Turning to CCGCCUAACACUGCCGAUGCCGGUCCCAAGCCCGGAUAAAAGUGGAGAGGGCGG [A16G G48A], the self-cleavage is 0.18.

For the variant CCGCCUAACACUGCCGAUGCCGGUCCCAAGCCCGGAUAAAAGUGGAGGGGGCGA [A16G G54A], the self-cleavage stood at 0.98.

As to CCGCCUAACACUGCCGAUGCCGGUCCCAAGCCCGGAUAAAAGUGGAGGGGGCGC [A16G G54C], the self-cleavage stood at 0.99. Under CCGCCUAACACUGCCGAUGCCGGUCCCAAGCCCGGAUAAAAGUGGAGGGGGCGU [A16G G54U] stands 0.93; under CCGCCUAACACUGCCGAUGCCGGUCCCAAACCCGGAUAAAAGUGGAGGGGGCGG [A16G G30A], 0.04. Under CCGCCUAACACUGCCGAUGCCGGUCCCAAUCCCGGAUAAAAGUGGAGGGGGCGG [A16G G30U] stands 0.04. Under CCGCCUAACACUGCCGAUGCCGGUCCCAACCCCGGAUAAAAGUGGAGGGGGCGG [A16G G30C] stands 0.05. In the case of CCGCCUAACACUGCCGAUGCCGGUCCCAAGCCCAGAUAAAAGUGGAGGGGGCGG [A16G G34A], the self-cleavage came out at 0.84.

As to CCGCCUAACACUGCCGAUGCCGGUCCCAAGCCCCGAUAAAAGUGGAGGGGGCGG [A16G G34C], the self-cleavage stood at 0.74. Under CCGCCUAACACUGCCGAUGCCGGUCCCAAGCCCUGAUAAAAGUGGAGGGGGCGG [A16G G34U] stands 0.82; under CCGCCUAACACUGCCGAUGCCGGUCCCAAGCACGGAUAAAAGUGGAGGGGGCGG [A16G C32A], 0.08; under CCGCCUAACACUGCCGAUGCCGGUCCCAAGCGCGGAUAAAAGUGGAGGGGGCGG [A16G C32G], 0.19. Consider CCGCCUAACACUGCCGAUGCCGGUCCCAAGCUCGGAUAAAAGUGGAGGGGGCGG [A16G C32U], for which the self-cleavage is 0.09. With CCGCCUAACACUGCCGAUGUCGGUCCCAAGCCCGGAUAAAAGUGGAGGGGGCGG [A16G C20U] the figure was 0.99; with CCGCCUAACACUGCCGAUGGCGGUCCCAAGCCCGGAUAAAAGUGGAGGGGGCGG [A16G C20G], 0.19. For CCGCCUAACACUGCCGAUGACGGUCCCAAGCCCGGAUAAAAGUGGAGGGGGCGG [A16G C20A], the self-cleavage is 0.86.

CCGCCUAACACUGCCGAUGCCGGUCCCAAGCCCGGAUAAAAGUGGAGGGGGUGG [A16G C52U]: the self-cleavage amounted to 0.99. For the variant CCGCCUAACACUGCCGAUGCCGGUCCCAAGCCCGGAUAAAAGUGGAGGGGGGGG [A16G C52G], the self-cleavage came to 1.

CCGCCUAACACUGCCGAUGCCGGUCCCAAGCCCGGAUAAAAGUGGAGGGGGAGG [A16G C52A]: the self-cleavage came out at 0.97.

Turning to CCGCCUAACACUGCCGAUGCCGGUCCCAAGGCCGGAUAAAAGUGGAGGGGGCGG [A16G C31G], the self-cleavage worked out at 0.16. Turning to CCGCCUAACACUGCCGAUGCCGGUCCCAAGUCCGGAUAAAAGUGGAGGGGGCGG [A16G C31U], the self-cleavage came out at 0.94.

Take CCGCCUAACACUGCCGAUGCCGGUCCCAAGACCGGAUAAAAGUGGAGGGGGCGG [A16G C31A]: the self-cleavage was determined as 0.03. On to CCGCCUAACACUGCCGACGCCGGUCCCAAGCCCGGAUAAAAGUGGAGGGGGCGG [A16G U18C], for which the self-cleavage turned out to be 0.97.

On to CCGCCUAACACUGCCGAGGCCGGUCCCAAGCCCGGAUAAAAGUGGAGGGGGCGG [A16G U18G], for which the self-cleavage is 0.83.

For CCGCCUAACACUGCCGAAGCCGGUCCCAAGCCCGGAUAAAAGUGGAGGGGGCGG [A16G U18A], the self-cleavage was 0.92.
